Reference: ChEMBL document CHEMBL1141264, “Cucurbitane-type triterpenoids from the fruits of Momordica charantia and their cancer chemopreventive effects” (J Nat Prod, 2007)

Columns and labels:
[1] = species on record: Mus musculus; test: Inhibition of DMBA-induced carcinogenesis in mouse assessed as reduction in papilloma bearing mouse after 20 weeks; format: functional; parameters: scale not given: the % may be the effect or the level left
In short: (§1)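 Mouse skin two-stage model, DMBA initiation and TPA promotion. Promotion with TPA 1.7 nmol; treated groups received 85 nmol test compound with each TPA application. Read-outs were % of mice bearing papillomas and mean papillomas per mouse, scored at 10 and 20 weeks. Papilloma numbers compared by Student's t-test.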

[2] = species on record: Mus musculus; test: Inhibition of DMBA-induced carcinogenesis in mouse assessed as reduction in papilloma bearing mouse after 10 weeks; format: functional; parameters: scale not given: the % may be the effect or the level left; in short: as §1
[3] = species on record: Mus musculus; test: Inhibition of DMBA-induced carcinogenesis in mouse assessed as number of papillomas per mouse after 10 weeks; format: functional; in short: as §1
[4] = Cytotoxicity against human Raji cells assessed as cell viability at 1000 mol ratio/TPA relative to control; format: cell-based; details: read-out: Activity
In short: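 Raji cells stimulated with TPA at 32 pmol (20 ng), taken as 100% positive control. Test compound added at mol ratio to TPA of 1000, 500, 100 or 10 (1000:1 = 32 nmol). EBV-EA induction expressed as % of positive control; Raji cell viability recorded as % at the 1000 ratio. IC50 as mol ratio to TPA inhibiting 50% of control.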

[5] = species on record: Mus musculus; test: Inhibition of DMBA-induced carcinogenesis in mouse assessed as number of papillomas per mouse after 20 weeks; format: functional; in short: as §1
[6] = test system: Raji; test: Inhibition of TPA-induced Epstein-Barr virus early antigen in Raji cells at 10 mol ratio/TPA relative to control; values are per cent of control; details: human gammaherpesvirus 4
[7] = Scavenging activity against NO generation in NOR1-induced cell culture; format: functional
In short: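 Cultured-cell screen for scavenging of NO released by the NO donor NOR 1. Activity expressed as inhibitory ratio (IR) against NOR 1 action, with glycyrrhizin and carboxy-PTIO as reference compounds.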

[8] = test system: Raji; test: Inhibition of TPA-induced Epstein-Barr virus early antigen in Raji cells at 500 mol ratio/TPA relative to control; values are per cent of control; details: human gammaherpesvirus 4
[9] = test system: Raji; test: Inhibition of TPA-induced Epstein-Barr virus early antigen in Raji cells at 1000 mol ratio/TPA relative to control; values are per cent of control; details: human gammaherpesvirus 4
[10] = test system: Raji; test: Inhibition of TPA-induced Epstein-Barr virus early antigen in Raji cells at 100 mol ratio/TPA relative to control; values are per cent of control; details: human gammaherpesvirus 4

C=C(C)/C=C/C[C@@H](C)[C@H]1CC[C@@]2(C)[C@@H]3C=C[C@@]45O[C@@H](OC)[C@]3(CC[C@]12C)[C@@H]4CC[C@H](O)C5(C)C
Activity [1]: 80% | Activity [2]: 33% | Activity [3]: 1.7 | viability at 1000 mol ratio/TPA [4]: 70% | Activity [5]: 4 | level, % of control [6]: 82.7% | inhibitory ratio (IR) against NOR 1 action [7]: 2 | level, % of control [8]: 18.5% | level, % of control [9]: 0% | level, % of control [10]: 60.2%

CO[C@H]1C=C2[C@@H](CC[C@H](O)C2(C)C)[C@]2(C=O)CC[C@]3(C)[C@@H]([C@H](C)C/C=C/C(C)(C)OC)CC[C@@]3(C)[C@H]12
viability at 1000 mol ratio/TPA [4]: 70% | level, % of control [6]: 97.3% | inhibitory ratio (IR) against NOR 1 action [7]: 1.5 | level, % of control [8]: 33.7% | level, % of control [9]: 0% | level, % of control [10]: 77.5%

COC1O[C@]23C=C[C@@H]4[C@@]1(CC[C@]1(C)[C@@H]([C@H](C)C/C=C/C(C)(C)O)CC[C@@]41C)[C@@H]2CC[C@H](O)C3(C)C (stereo partly drawn)
viability at 1000 mol ratio/TPA [4]: 70% | level, % of control [6]: 94.5% | inhibitory ratio (IR) against NOR 1 action [7]: 1.9 | level, % of control [8]: 27.6% | level, % of control [9]: 0% | level, % of control [10]: 72.5%

C=C(C)/C=C/C[C@@H](C)[C@H]1CC[C@@]2(C)[C@@H]3[C@@H](OC)C=C4[C@@H](CC[C@H](O)C4(C)C)[C@]3(C=O)CC[C@]12C
viability at 1000 mol ratio/TPA [4]: 70% | level, % of control [6]: 95.3% | inhibitory ratio (IR) against NOR 1 action [7]: 1.6 | level, % of control [8]: 22.5% | level, % of control [9]: 0% | level, % of control [10]: 75.4%

CC1(C)N([O])C(c2ccc(C(=O)O)cc2)=[N+]([O-])C1(C)C
inhibitory ratio (IR) against NOR 1 action [7]: 8

CC1=C(/C=C/C(C)=C/C=C/C(C)=C/C=C/C=C(C)/C=C/C=C(C)/C=C/C2=C(C)CCCC2(C)C)C(C)(C)CCC1
level, % of control [6]: 100% | level, % of control [8]: 34.2% | level, % of control [9]: 8.6% | level, % of control [10]: 82.1%

C=C(C)/C=C/C[C@@H](C)[C@H]1CC[C@@]2(C)[C@@H]3C=C[C@@]45OC[C@]3(CC[C@]12C)[C@@H]4CC[C@H](O[C@@H]1O[C@H](CO)[C@@H](O)[C@H](O)[C@H]1O)C5(C)C [CHARANTOSIDE III]
viability at 1000 mol ratio/TPA [4]: 70% | level, % of control [6]: 100% | level, % of control [8]: 36% | level, % of control [9]: 12.9% | level, % of control [10]: 82.1%

CO[C@@H]1O[C@]23C=C[C@@H]4[C@@]1(CC[C@]1(C)[C@@H]([C@H](C)C[C@H](C=C(C)C)OC)CC[C@@]41C)[C@@H]2CC[C@H](O[C@@H]1O[C@H](CO)[C@@H](O)[C@@H](O)[C@H]1O)C3(C)C [CHARANTOSIDE II]
viability at 1000 mol ratio/TPA [4]: 70% | level, % of control [6]: 100% | level, % of control [8]: 35% | level, % of control [9]: 12.3% | level, % of control [10]: 82.1%

C=C(C)/C=C/C[C@@H](C)[C@H]1CC[C@@]2(C)[C@@H]3C=C[C@@]45OC[C@]3(CC[C@]12C)[C@@H]4CC[C@H](O[C@@H]1O[C@H](CO)[C@@H](O)[C@@H](O)[C@H]1O)C5(C)C [CHARANTOSIDE IV]
viability at 1000 mol ratio/TPA [4]: 70% | level, % of control [6]: 100% | level, % of control [8]: 35% | level, % of control [9]: 12.1% | level, % of control [10]: 81.1%

C=C(C)/C=C/C[C@@H](C)[C@H]1CC[C@@]2(C)[C@@H]3C=C[C@@]45O[C@@H](OC)[C@]3(CC[C@]12C)[C@@H]4CC[C@H](O[C@@H]1O[C@H](CO)[C@@H](O)[C@H](O)[C@H]1O)C5(C)C [CHARANTOSIDE I]
viability at 1000 mol ratio/TPA [4]: 70% | level, % of control [6]: 100% | level, % of control [8]: 35.4% | level, % of control [9]: 12.6% | level, % of control [10]: 81.1%
